System: not listed separately
Assay: Inhibition of mouse full length GST-tagged B-Raf V600E mutant-mediated human MEK1 phosphorylation after 1 hr preincubation
Settings: not given

Row | SMILES | IC50 [µM]
1 | CNC(=O)c1cc(Oc2ccc(NC(=O)Nc3ccc(Cl)c(C(F)(F)F)c3)cc2)ccn1 [SORAFENIB] | 0.06
2 | O=c1cc(-c2ccc3c(c2)OCCO3)oc2cc(CCCN3CCCC3)cc(O)c12 | 10.6
3 | Cc1ccc(N2C(=O)c3ccccc3SC2c2cc(Br)ccc2O)cc1 (centres undefined) | > 25
4 | Cc1ccc(N(Cc2cc(Cl)cc(Cl)c2O)CN(N=O)c2ccccc2)cc1 | 8.61
5 | O=C1c2ccccc2SC(c2cc(Br)ccc2O)N1c1ccc(C(F)(F)F)cc1 (centres undefined) | > 25

Target: Serine/threonine-protein kinase B-raf (Homo sapiens, UniProt P15056, V600E)
Sequence (P15056 2-766 V600E limits assumed): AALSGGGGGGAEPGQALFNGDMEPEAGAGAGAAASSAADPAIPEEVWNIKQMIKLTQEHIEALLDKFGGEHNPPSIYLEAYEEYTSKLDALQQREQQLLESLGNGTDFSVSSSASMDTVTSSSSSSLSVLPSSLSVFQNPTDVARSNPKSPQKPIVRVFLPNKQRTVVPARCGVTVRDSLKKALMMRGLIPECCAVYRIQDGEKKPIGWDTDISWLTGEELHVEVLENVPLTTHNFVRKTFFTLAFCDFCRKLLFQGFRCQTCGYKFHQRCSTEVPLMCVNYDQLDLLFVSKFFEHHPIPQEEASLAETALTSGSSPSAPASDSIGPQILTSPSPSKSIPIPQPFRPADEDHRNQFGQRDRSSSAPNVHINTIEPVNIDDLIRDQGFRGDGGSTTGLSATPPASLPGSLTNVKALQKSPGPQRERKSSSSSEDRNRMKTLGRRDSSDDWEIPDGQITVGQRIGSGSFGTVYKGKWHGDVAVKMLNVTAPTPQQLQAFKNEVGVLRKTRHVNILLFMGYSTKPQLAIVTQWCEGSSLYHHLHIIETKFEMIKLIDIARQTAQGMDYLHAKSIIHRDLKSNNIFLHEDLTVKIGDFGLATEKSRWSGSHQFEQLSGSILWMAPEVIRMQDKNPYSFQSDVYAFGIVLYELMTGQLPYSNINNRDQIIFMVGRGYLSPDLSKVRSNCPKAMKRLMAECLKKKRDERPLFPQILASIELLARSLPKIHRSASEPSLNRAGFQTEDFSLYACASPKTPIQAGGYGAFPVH
Assay: Inhibition of B-Raf V600E mutant-mediated ERK phosphorylation in human WM266.4 cells by ELISA
Format: cell-based
Settings: not given
How it was run: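 Phospho-ERK1/2 levels in WM266.4 melanoma cells were measured with an ELISA kit, run as the manufacturer instructs.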

Row | SMILES | IC50 [µM]
6 | O=C(/C(=C\c1ccc(F)cc1)S(=O)(=O)Cc1ccccc1)c1ccc(Cl)cc1 | 1.78
7 | O=C(/C(=C\c1ccc([N+](=O)[O-])cc1)S(=O)(=O)Cc1ccccc1)c1ccc(Cl)cc1 | 1.23
8 | O=C(/C(=C\c1ccc([N+](=O)[O-])cc1)S(=O)(=O)Cc1ccccc1)c1ccccc1 | 1.37

System: not listed separately
Assay: Growth inhibition of human WM266.4 cells expressing B-Raf V600E mutant after 24 hrs by MTT assay
Format: functional
Settings: WM 266-4, 24 h
How it was run: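 MTT growth assay. Cells were plated, then returned to the incubator for 24 h to reattach before treatment. Compounds were made up at 20 mM in DMSO (stock), diluted in culture medium to […], and tested over 10 threefold serial dilutions. GI50 was reported from three separate experiments, or from two for some entries.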

Row | SMILES | GI50 [µM]
9 | CNC(=O)c1cc(Oc2ccc(NC(=O)Nc3ccc(Cl)c(C(F)(F)F)c3)cc2)ccn1 [SORAFENIB] | 8.3
